In publication PMC12783166 (Clinical Pharmacokinetics, 2025):
Values joined by “and” are separate entries in the source; they are usually repeats but may differ in a detail not shown here. Identical values can stand only once.

How the values were obtained:
[1] = Phase 1 population PK model; format: in vivo, human; conditions: Phase 1 Model
[2] = Phase 3 population PK model; format: in vivo, human
How it was run: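 Nonlinear mixed-effects model fitted by FOCE with interaction to pooled plasma and dried-blood-spot LC-MS/MS concentrations from 12 phase 1, 1 phase 2b/3 and 1 phase 3 study (healthy participants and migraine patients, single/multiple oral doses). Plasma LLOQ 0.1 or 1.0 ng/mL, DBS 2.5 ng/mL. Below-LLOQ samples and |CWRES| > 6 excluded. Log-normal IIV. Covariates added stepwise (ΔOFV 6.63, P < 0.01).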

[3] = test system: calcitonin gene-related peptide receptor; conditions: plasma concentration threshold; cited from earlier work
[4] = test system: cytochrome P450 3A4 (CYP3A4); conditions: cited from earlier work
[5] = test system: OATP1B1; conditions: cited from earlier work
[6] = test system: OAT1; conditions: cited from earlier work
[7] = Phase 3 Model, fractional covariate effect
[8] = Phase 3 Model, multiple rifampin doses and a single atogepant dose
[9] = Phase 3 Model, proportional residual error
[10] = Phase 3 Model, single-dose atogepant and single-dose rifampin

C[C@@H]1[C@H](c2c(F)ccc(F)c2F)C[C@H](NC(=O)c2cnc3c(c2)C[C@@]2(C3)C(=O)Nc3ncccc32)C(=O)N1CC(F)(F)F [atogepant, Atogepant]
Famotidine pre-treatment on Frel ([1]; fractional covariate effect): −0.15
Famotidine pre-treatment on ka ([1]; fractional covariate effect): −0.51
Formulation 2 tablet effect on ka ([1]; fractional covariate effect): −0.44
Formulation 2 tablet on Frel ([1]; fractional covariate effect): −0.17
Formulation 4 tablet effect on ka ([1]; fractional covariate effect): −0.42
Oral solution on Frel ([1]; fractional covariate effect): −0.67
Absorption rate constant [ka (/h)] ([1]; healthy participants): 2.44 h⁻¹
Apparent clearance healthy participants [CL/F (L/h)] ([1]; healthy participants): 19.82 L/h
Lag time [ALAG (h)] ([1]; healthy participants): 0.30 h
Exponential dose effect on ka ([1]; power exponent): −0.41
σprop ([1]; proportional residual error): 0.12
ω^2CL/F ([1]; variance of IIV): 0.151
ω^2Q/F ([1]; variance of IIV): 0.197
ω^2V1/F ([1]; variance of IIV): 0.136
ω^2V2/F ([1]; variance of IIV): 0.422
ω^2ka ([1]; variance of IIV): 0.537
Blood concentrations as percentage of those in plasma ([2]; Phase 3 Model): 57.3%
Blood-plasma ratio ([2]; Phase 3 Model): 0.573
Effect of concomitant statins on CL/F and Frel ([2]; Phase 3 Model): not found to have a significant effect
Fraction zero-order absorption (Fk0) ([2]; Phase 3 Model): 0.693
Frel at the 60-mg dose compared with the 10-mg dose ([2]; Phase 3 Model): approximately 1.24 fold
Higher Frel with coadministration of itraconazole ([2]; Phase 3 Model): 1.95 fold
IIV on CL/F ([2]; Phase 3 Model): 15.6 % CV
IIV on Frel ([2]; Phase 3 Model): 48.4 % CV
IIV on Q/F ([2]; Phase 3 Model): 68.6 % CV
IIV on Tk0 ([2]; Phase 3 Model): 40.4 % CV
IIV on V2/F ([2]; Phase 3 Model): 77.5 % CV
IOV on Frel ([2]; Phase 3 Model): 19.3 % CV
Duration zero-order absorption [Tk0 (h)] ([2]; Phase 3 Model, 60 mg reference dose): 0.908 h
Residual variability error term ([2]; Phase 3 Model, CGP-PK-02): 22.8 % CV
Residual variability error term ([2]; Phase 3 Model, EM phase 2b/3 study): 58.5 % CV
Lower CL/F with coadministration of quinidine ([2]; Phase 3 Model, P-gp inhibitor): 28.5%
Residual variability error term ([2]; Phase 3 Model, all phase 1 studies except CGP-PK-02): 30.7 % CV
CovQ/F,V2/F ([2]; Phase 3 Model, covariance of IIV): 0.422
Food effect on ALAG [2, 7]: 0.672
Itraconazole effect on Frel [2, 7]: 0.949
Rifampin effect on Frel after first dose [2, 7]: 1.42
Rifampin effect on Frel following multiple doses [2, 7]: −0.248
Apparent clearance healthy participants [CL/F (L/h)] ([2]; Phase 3 Model, healthy participants): 22.9 L/h
Absorption lag time following a high-fat meal ([2]; Phase 3 Model, high-fat meal): 0.46 h
Decrease of Frel with multiple rifampin doses [2, 8]: 24.8%
Increase of CL/F with multiple rifampin doses [2, 8]: 1.82 fold
Apparent clearance patients [CL/F (L/h)] ([2]; Phase 3 Model, patients with EM): 17.4 L/h
CL/F lower in patients than in healthy participants ([2]; Phase 3 Model, patients with EM vs healthy participants): 23.7%
Residual variability error term ([2]; Phase 3 Model, phase 3 studies): 49.1 % CV
Exponential weight effect on V1/F ([2]; Phase 3 Model, power exponent, body weight/76.8 kg): 0.411
Exponential dose effect on Frel ([2]; Phase 3 Model, power exponent, dose/60 mg): 0.119
σprop [2, 9]: 0.307
σprop (ADVANCE and PROGRESS studies) [2, 9]: 0.491
σprop (study CGP-MD-01) [2, 9]: 0.585
σprop (study CGP-PK-02) [2, 9]: 0.228
Lower CL/F with severe hepatic impairment ([2]; Phase 3 Model, relative to normal liver function or mild or moderate hepatic impairment): 36.6%
Higher Frel with single-dose rifampin [2, 10]: 2.4 fold
Lower CL/F with single-dose rifampin [2, 10]: ~ 13% and 12.8%
Lower CL/F with coadministration of itraconazole ([2]; Phase 3 Model, strong CYP3A4 inhibitor): 66.2%
ω^2CL/F ([2]; Phase 3 Model, variance of IIV): 0.0243
ω^2Frel ([2]; Phase 3 Model, variance of IIV): 0.234
ω^2Q/F ([2]; Phase 3 Model, variance of IIV): 0.471
ω^2V2/F ([2]; Phase 3 Model, variance of IIV): 0.601
ω^2tk0 ([2]; Phase 3 Model, variance of IIV): 0.163
ω^2IOVFrel ([2]; Phase 3 Model, variance of IOV): 0.0373
Lag time [ALAG (h)] ([2]; Phase 3 Model, without food): 0.276 h
Vd/F ([2]; human, plasma, oral): 86.1 L
EC90 (effective concentration that results in 90% inhibition of the CGRP receptor) [3]: 8.4 ng/mL
Metabolizing enzyme [4]: primarily metabolized by cytochrome P450 3A4 (CYP3A4)
Transporter substrate status [5]: substrate
Transporter substrate status [6]: substrate
